Measurements reported in ChEMBL document CHEMBL2062526, “Tandem synthesis and in vitro antiplasmodial evaluation of new naphtho[2,1-d]thiazole derivatives” (Eur J Med Chem, 2012).

Test system: not listed separately
Test: Cytotoxicity against human HepG2 cells after 72 hrs by MTT assay
Type: cell-based
Settings: not given
Outline: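 HepG2 cells seeded at 5×10^3/well in RPMI with 10% FBS, L-glutamine, penicillin/streptomycin, 37 °C under 6% CO₂/14% O₂/80% N₂. Compounds added after 24 h, 72 h exposure, duplicate wells. MTT (5 mg/mL stock) for 2 h, formazan dissolved in DMSO, A570 with 630 nm reference. Viability relative to untreated cells. CC50 from non-linear regression, mean of three independent experiments.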
Work on `Cc1ccc(S(=O)(=O)c2cc3ccccc3c3sc(C)nc23)cc1` yielded a CC50 at 72 h of 2.2 µM.
`Cc1ccc(S(=O)(=O)c2cc3ccc(C)cc3c3sc(C)nc23)cc1` gave a CC50 at 72 h greater than 250 µM.
With `Cc1ccc(S(=O)(=O)c2cc3cc(F)ccc3c3sc(C)nc23)cc1` the CC50 at 72 h was 3.1 µM.
`COc1cc2cc(S(=O)(=O)c3ccc(C)cc3)c3nc(C)sc3c2cc1OC` showed a CC50 at 72 h greater than 125 µM.
`Cc1ccc(S(=O)(=O)c2c(N)c3ccccc3c3sc(C)nc23)cc1` gave a CC50 at 72 h of 0.2 µM.
`Cc1ccc(S(=O)(=O)c2c(N)c3cc(F)ccc3c3sc(C)nc23)cc1` showed a CC50 at 72 h of 0.2 µM.
`Cc1nc2c(S(=O)(=O)c3ccccc3)cc3ccccc3c2s1` gave a CC50 at 72 h of 11.3 µM.
`Cc1ccc2cc(S(=O)(=O)c3ccccc3)c3nc(C)sc3c2c1` showed a CC50 at 72 h greater than 125 µM.
For `Cc1nc2c(S(=O)(=O)c3ccccc3)cc3cc(F)ccc3c2s1`, the CC50 at 72 h was 26 µM.
In the case of `COc1cc2cc(S(=O)(=O)c3ccccc3)c3nc(C)sc3c2cc1OC`, the CC50 at 72 h is reported as greater than 125 µM.
In the case of `Cc1nc2c(S(=O)(=O)c3ccccc3)c(N)c3ccccc3c2s1`, the CC50 at 72 h is reported as greater than 500 µM.
Molecule `Cc1nc2c(S(=O)(=O)c3ccccc3)c(N)c3cc(F)ccc3c2s1` has a CC50 at 72 h greater than 500 µM.
For `Cc1nc2c(S(=O)(=O)c3ccc(Cl)cc3)cc3ccccc3c2s1`, the CC50 at 72 h was 6 µM.
`Cc1nc2c(S(=O)(=O)c3ccc(Cl)cc3)cc3cc(F)ccc3c2s1` gave a CC50 at 72 h of 3.4 µM.
For `COc1cc2cc(S(=O)(=O)c3ccc(Cl)cc3)c3nc(C)sc3c2cc1OC`, the CC50 at 72 h was greater than 31.2 µM.
Work on `Cc1nc2c(S(=O)(=O)c3ccc(Cl)cc3)c(N)c3ccccc3c2s1` yielded a CC50 at 72 h of 1 µM.
In the case of `Cc1nc2c(S(=O)(=O)c3ccc(Cl)cc3)c(N)c3cc(F)ccc3c2s1`, the CC50 at 72 h is reported as 0.5 µM.

Test system: Plasmodium falciparum
Test: Antiplasmodial activity against multidrug-resistant Plasmodium falciparum K1 ring stage after 72 hrs by […] Green fluorescence-based assay
Type: functional, organism-based
Settings: K1, 72 h
`Cc1ccc(S(=O)(=O)c2cc3ccc(C)cc3c3sc(C)nc23)cc1` showed an IC50 greater than 25 µM.
`COc1cc2cc(S(=O)(=O)c3ccc(C)cc3)c3nc(C)sc3c2cc1OC` showed an IC50 greater than 25 µM.
`Cc1nc2c(S(=O)(=O)c3ccccc3)cc3ccccc3c2s1` gave an IC50 greater than 25 µM.
`Cc1ccc2cc(S(=O)(=O)c3ccccc3)c3nc(C)sc3c2c1` gave an IC50 of 4.8 µM.
With `Cc1nc2c(S(=O)(=O)c3ccccc3)cc3cc(F)ccc3c2s1` the IC50 was greater than 25 µM.
`COc1cc2cc(S(=O)(=O)c3ccccc3)c3nc(C)sc3c2cc1OC` showed an IC50 of 2.7 µM.
`Cc1nc2c(S(=O)(=O)c3ccccc3)c(N)c3ccccc3c2s1` gave an IC50 greater than 25 µM.
With `Cc1nc2c(S(=O)(=O)c3ccccc3)c(N)c3cc(F)ccc3c2s1` the IC50 was greater than 25 µM.
For `COc1cc2cc(S(=O)(=O)c3ccc(Cl)cc3)c3nc(C)sc3c2cc1OC`, the IC50 was greater than 25 µM.

Test system: not listed separately
Test: Selectivity index, ratio of CC50 for human HepG2 cells to IC50 for multidrug-resistant Plasmodium falciparum K1 ring stage
Type: functional
Settings: not given
Outline: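 SI = CC50 (HepG2)/IC50 (K1). HepG2 MTT: 5×10^3 cells/well, 24 h preculture, compound 72 h, 37 °C; MTT 2 h, formazan in DMSO, A570 (ref 630 nm); duplicates, CC50 by non-linear regression, mean of three experiments. K1 IC50 by 72 h SYBR Green assay on sorbitol-synchronized rings.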
With `Cc1nc2c(S(=O)(=O)c3ccccc3)cc3ccccc3c2s1` the “Ratio CC50/IC50” value was less than 0.5.
For `Cc1ccc2cc(S(=O)(=O)c3ccccc3)c3nc(C)sc3c2c1`, the “Ratio CC50/IC50” value was greater than 26.
For `Cc1nc2c(S(=O)(=O)c3ccccc3)cc3cc(F)ccc3c2s1`, the “Ratio CC50/IC50” value was less than 1.
With `COc1cc2cc(S(=O)(=O)c3ccccc3)c3nc(C)sc3c2cc1OC` the “Ratio CC50/IC50” value was greater than 45.
With `C[C@H]1c2cccc(O)c2C(=O)C2=C(O)[C@]3(O)C(=O)C(C(N)=O)=C(O)[C@@H](N(C)C)[C@@H]3[C@@H](O)[C@@H]21.O` [DOXYCYCLINE] the “Ratio CC50/IC50” value was 4.
